From ChEMBL document CHEMBL4622914, “Development of a bioavailable boron-containing PI-103 Bioisostere, PI-103BE” (Bioorg Med Chem Lett, 2020)

Experiments:
A549 = experiment: Antiproliferative activity against human A549 cells assessed as reduction in cell viability incubated for 4 days by coulter counter method; assay type: functional, cell-based; conditions: A549, 96 h
In short: (§1)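 Cancer cells were seeded at 50,000 per well in DMEM with 5% FBS. They were exposed to six compound doses for 4 days, with DMSO as vehicle control and a reference inhibitor as positive control. Cells were counted by Coulter counter. Survival ratio is treated cell number over vehicle cell number. IC50 was taken from dose–response curves. Triplicate experiments.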

MDA-MB-231 = experiment: Antiproliferative activity against human MDA-MB-231 cells assessed as reduction in cell viability incubated for 4 days by coulter counter method; assay type: functional, cell-based; conditions: MDA-MB-231, 96 h; in short: as §1
HeLa = experiment: Antiproliferative activity against human HeLa cells assessed as reduction in cell viability incubated for 4 days by coulter counter method; assay type: functional, cell-based; conditions: 96 h; in short: as §1
CWR22R = experiment: Antiproliferative activity against human 22Rv1 cells assessed as reduction in cell viability incubated for 4 days by coulter counter method; assay type: functional, cell-based; conditions: 22Rv1, 96 h; in short: as §1
PC-3 = experiment: Antiproliferative activity against human PC3 cells assessed as reduction in cell viability incubated for 4 days by coulter counter method; assay type: functional, cell-based; conditions: PC-3, 96 h
In short: (§2)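 Cells seeded at 50,000 per well in DMEM with 5% FBS, exposed to six concentrations of compound for 4 days; DMSO as vehicle control. Cell numbers counted on a Coulter counter; survival ratio = treated/vehicle cell count. IC50 taken from dose-response curves. Triplicate experiments, mean ± SD.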

SK-OV-3 = experiment: Antiproliferative activity against human SKOV3 cells assessed as reduction in cell viability incubated for 4 days by coulter counter method; assay type: functional, cell-based; conditions: SK-OV-3, 96 h; in short: as §2
[1] = Stability of compound in cell culture medium assessed as compound hydrolysis measured after 0.5 hrs; assay type: physicochemical
[2] = Stability of compound in cell culture medium assessed as compound hydrolysis measured after 1 hr; assay type: physicochemical
[3] = Stability of compound in cell culture medium assessed as compound hydrolysis measured after 3 hrs; assay type: physicochemical
[4] = Stability of compound in cell culture medium assessed as compound hydrolysis measured after 8 hrs; assay type: physicochemical
[5] = Stability of compound in cell culture medium assessed as compound hydrolysis measured after 24 hrs; assay type: physicochemical
[6] = Drug concentration in ovariectomized nu/nu mouse plasma assessed 3-(4-morpholinopyrido [3',2':4,5] furo [3,2-d] pyrimidin-2-yl)phenol at 10 mg/kg, ip measured after 0.5 hrs by UHPLC-MS analysis; assay type: ADME, organism-based; conditions: in vivo
[7] = Drug concentration in ovariectomized nu/nu mouse plasma assessed 3-(4-morpholinopyrido [3',2':4,5] furo [3,2-d] pyrimidin-2-yl)phenol at 10 mg/kg, ip measured after 1 hr by UHPLC-MS analysis; assay type: ADME, organism-based; conditions: in vivo
[8] = Drug concentration in ovariectomized nu/nu mouse plasma assessed 3-(4-morpholinopyrido [3',2':4,5] furo [3,2-d] pyrimidin-2-yl)phenol at 10 mg/kg, ip measured after 3 hrs by UHPLC-MS analysis; assay type: ADME, organism-based; conditions: in vivo
[9] = Drug concentration in ovariectomized nu/nu mouse plasma assessed 3-(4-morpholinopyrido [3',2':4,5] furo [3,2-d] pyrimidin-2-yl)phenol at 10 mg/kg, ip measured after 8 hrs by UHPLC-MS analysis; assay type: ADME, organism-based; conditions: in vivo
[10] = Drug concentration in ovariectomized nu/nu mouse plasma assessed 3-(4-morpholinopyrido [3',2':4,5] furo [3,2-d] pyrimidin-2-yl)phenol at 10 mg/kg, ip measured after 24 hrs by UHPLC-MS analysis; assay type: ADME, organism-based; conditions: in vivo
[11] = Cmax in ovariectomized nu/nu mouse assessed 3-(4-morpholinopyrido [3',2':4,5] furo [3,2-d] pyrimidin-2-yl)phenol at 10 mg/kg, ip measured upto 24 hrs by UHPLC-MS analysis; assay type: ADME, organism-based; set-up: dose 10 mg/kg, route intraperitoneal; conditions: in vivo
[12] = Tmax in ovariectomized nu/nu mouse assessed 3-(4-morpholinopyrido [3',2':4,5] furo [3,2-d] pyrimidin-2-yl)phenol at 10 mg/kg, ip measured upto 24 hrs by UHPLC-MS analysis; assay type: ADME, organism-based; conditions: in vivo
[13] = Half life in ovariectomized nu/nu mouse assessed 3-(4-morpholinopyrido [3',2':4,5] furo [3,2-d] pyrimidin-2-yl)phenol at 10 mg/kg, ip measured upto 24 hrs by UHPLC-MS analysis; assay type: ADME, organism-based; conditions: in vivo
[14] = AUC in ovariectomized nu/nu mouse assessed 3-(4-morpholinopyrido [3',2':4,5] furo [3,2-d] pyrimidin-2-yl)phenol at 10 mg/kg, ip measured upto 24 hrs by UHPLC-MS analysis; assay type: ADME, organism-based; set-up: time < 24 hr, dose 10 mg/kg, route intraperitoneal; conditions: in vivo
[15] = Drug concentration in ovariectomized nu/nu mouse plasma assessed 3-(4-morpholinopyrido [3',2':4,5] furo [3,2-d] pyrimidin-2-yl)phenol at 10 mg/kg, po measured after 1 hr by UHPLC-MS analysis; assay type: ADME, organism-based; conditions: in vivo
In short: (§3)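 Female ovariectomized Nu/Nu mice, 4–6 weeks old, n = 5 per group. Single 10 mg/kg oral gavage in 5% DMSO/40% PEG 400/55% saline. Orbital-sinus blood was taken at 0.5, 1, 3, 8 and 24 h, one sampling per group, into EDTA. Plasma was spun at 4 °C and stored at −80 °C. The prodrug's boronic acid metabolite and phenol were quantified by C18 UHPLC–TSQ MS/MS with an acetonitrile/water 0.05% formic acid gradient.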

[16] = Drug concentration in ovariectomized nu/nu mouse plasma assessed 3-(4-morpholinopyrido [3',2':4,5] furo [3,2-d] pyrimidin-2-yl)phenol at 10 mg/kg, po measured after 3 hrs by UHPLC-MS analysis; assay type: ADME, organism-based; conditions: in vivo; in short: as §3

SMILES: CC1(C)OB(c2cccc(-c3nc(N4CCOCC4)c4oc5ncccc5c4n3)c2)OC1(C)C
- IC50 (A549): 570 nM
- IC50 (MDA-MB-231): 440 nM
- IC50 (HeLa): 3820 nM
- IC50 (CWR22R): 660 nM
- IC50 (PC-3): 720 nM
- IC50 (SK-OV-3): 1330 nM
- Drug degradation [1]: 0.04 µM
- Drug degradation [2]: 0.01 µM
- Drug degradation [3]: 0 µM
- Drug degradation [4]: 0 µM
- Drug degradation [5]: 0 µM
- Cp [6]: 14.9 ng/mL
- Cp [7]: 5.4 ng/mL
- Cp [8]: 1.3 ng/mL
- Cp [9]: 1 ng/mL
- Cp [10]: 0.4 ng/mL
- Cmax [11]: 14.9 ng/mL
- Tmax [12]: 0.5 h
- t1/2 [13]: 12.4 h
- AUC [14]: 32.3 ng·h/mL
- Cp [15]: 8.2 ng/mL
- Cp [16]: 6.5 ng/mL
